Laboratory results as given in ChEMBL document CHEMBL1142774, “Substituted tetraazaacenaphthylenes as potent CRF1 receptor antagonists for the treatment of depression and anxiety” (Bioorg Med Chem Lett, 2005).

Legend:
[1] = Displacement of [125I]o-CRF from recombinant human CRF receptors expressed in Chinese Hamster Ovary (CHO) cell membranes
[2] = Oral bioavailability in rat at 1 hr (dose 0.5 mg/kg i.v.); assay type: ADME, organism-based; conditions: in vivo, 1 mg/kg
Summary of the method: (§1)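 The pharmacokinetic study used Hans–Wistar rats. Each compound was given by the oral route at 1 mg/kg and by the intravenous route at 0.5 mg/kg. Plasma clearance and oral bioavailability were derived from these two administrations.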

[3] = Brain/Plasma ratio level at 1 hr after a intravenous dose 0.5 mg/kg in rats; assay type: ADME, organism-based; parameters: dose 0.5 mg/kg, route intravenous; conditions: rat, read-out: Penetration
Summary of the method: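 Hans–Wistar rats were given a single 0.5 mg/kg intravenous dose. Brain and plasma levels were measured at 1 h post-dose, and the brain/plasma ratio was taken from these levels.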

[4] = Plasma clearance at 1 hr after a intravenous dose 0.5 mg/kg in rats; assay type: ADME, organism-based; parameters: dose 0.5 mg/kg, route intravenous; conditions: rat; summary of the method: as §1

CCC(CC)N1CC2CCN(c3ccc(Cl)cc3Cl)c3nc(C)nc1c32 (stereo unspecified)
Log IC50 [1]: -7.16

Cc1nc2c3c(n1)N(c1ccc(Cl)cc1Cl)CC3CCN2CC1CC1 (stereo unspecified)
Log IC50 [1]: -5.35

CCCC(CCC)n1cc2c3c(nc(C)nc31)N(c1ccc(C(F)(F)F)cc1C(F)(F)F)CC2
Log IC50 [1]: -7.85 | bioavailability [2]: 33% | Kp at 1 h [3]: 1.3 | clearance [4]: 10 mL/min/kg

CCC(CC)n1cc2c3c(nc(C)nc31)N(c1ccc(C#N)cc1Cl)CC2
Log IC50 [1]: -7.21

CCC(CC)n1cc2c3c(nc(C)nc31)N(c1ccc(C(F)(F)F)cc1C(F)(F)F)CC2
Log IC50 [1]: -7.58

CCCC(CCC)N1CCC2CN(c3ccc(Cl)cc3Cl)c3nc(C)nc1c32 (stereo unspecified)
Log IC50 [1]: -7.52 | bioavailability [2]: 31% | Kp at 1 h [3]: 1.8 | clearance [4]: 31 mL/min/kg

CCCC(CCC)n1cc2c3c(nc(C)nc31)N(c1ccc(C#N)cc1C)CC2
Log IC50 [1]: -7.35

CCC(CC)N1CCC2CN(c3ccc(Cl)cc3Cl)c3nc(C)nc1c32 (stereo unspecified)
Log IC50 [1]: -6.74

COCC(COC)N1CC2CCN(c3ccc(Cl)cc3Cl)c3nc(C)nc1c32 (stereo unspecified)
Log IC50 [1]: -5.9

CCC(CC)n1cc2c3c(nc(C)nc31)N(c1ccc(C#N)cc1C)CC2
Log IC50 [1]: -7.57

CCCC(CCC)N1CCC2CN(c3ccc(C(F)(F)F)cc3C(F)(F)F)c3nc(C)nc1c32 (stereo unspecified)
Log IC50 [1]: -7.39

COCC(COC)Nc1nc(C)nc2c(-c3ccc(Cl)cc3Cl)c(C)nn12
Log IC50 [1]: -7.42

CCCC(CCC)N1CC2CCN(c3ccc(Cl)cc3Cl)c3nc(C)nc1c32 (stereo in doubt; 2ac)
Log IC50 [1]: -7.65 | bioavailability [2]: 14% | Kp at 1 h [3]: 2 | clearance [4]: 32 mL/min/kg

CCCC(CCC)N1CC2CCN(c3ccc(C(F)(F)F)cc3C(F)(F)F)c3nc(C)nc1c32 (stereo in doubt; 2ad)
Log IC50 [1]: -7.44 | bioavailability [2]: 36% | Kp at 1 h [3]: 1.1 | clearance [4]: 15 mL/min/kg

CCCC(CCC)N1CC2CCN(c3ccc(Cl)cc3Cl)c3nc(C)nc1c32 (stereo in doubt; 2ae)
Log IC50 [1]: -7.96

CCCC(CCC)N1CC2CCN(c3ccc(Cl)cc3Cl)c3nc(C)nc1c32 (stereo in doubt; 2af)
Log IC50 [1]: -7.89

CCCC(CCC)N1CC2CCN(c3ccc(C(F)(F)F)cc3C(F)(F)F)c3nc(C)nc1c32 (stereo in doubt; 2ag)
Log IC50 [1]: -7.55

CCCC(CCC)N1CC2CCN(c3ccc(C(F)(F)F)cc3C(F)(F)F)c3nc(C)nc1c32 (stereo in doubt; 2ah)
Log IC50 [1]: -7.84

CCCCN(CC)c1nc(C)nc2c1c(C)cn2-c1c(C)cc(C)cc1C [CP-154526]
Log IC50 [1]: -7.76
